From PubChem BioAssay
CHOP inh = CHOP inhibition in unfolded protein response; inhibition, % at 10 µM; actives 3.8% (n = 220,000); CHO-K1 CHOP-promoter luciferase, tunicamycin-induced, 15-18 h;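 active = compounds that reduced the stress-induced luciferase reporter signal by more than about 70% of percent inhibition, limit read from the data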;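 note: 0% = tunicamycin plus vehicle and 100% = wells without tunicamycin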
NR3A LBD binder = modulates the human NR3A ligand-binding domain; NR3A LBD differential scanning fluorimetry, Tm shift; 0% = protein alone, 100% = glycine-bound protein; Tm shift relative to glycine control, % at 25 µM; actives 2.5% (n = 340,000); AID 1259313;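 active = melting temperature shift of at least 10% of the positive control shift, at one fixed dose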
MPTP block = permeability transition pore inhibition; isolated mouse mitochondria, Ca2+ swelling absorbance, 30 min; inhibition, % at 10 µM; actives 1.4% (n = 360,000); AID 602449;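 active = inhibition of 50% or more, scaled per plate between neutral and stimulator controls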;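 note: 0% = DMSO wells given calcium and 100% = 1 mM EGTA wells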
WT yeast gro inh = growth inhibition of WT yeast, mitochondrial fusion screen; mitochondrial fusion phenotypic screen, WT strain; inhibition, % at 10 µM; actives 2.1% (n = 190,000); in the data active = inhibition above about 58%; tested in S. cerevisiae
EBV gp42 block = blocks Epstein-Barr virus glycoprotein 42 binding; Fluorescence polarization binding assay, mP read-out; inhibition, % (tested at 21.74 µM); actives 0.42% (n = 220,000); AID 1085; in the data active = inhibition above about 50%
Target sequence (Q1HVG2 whole entry, looked up): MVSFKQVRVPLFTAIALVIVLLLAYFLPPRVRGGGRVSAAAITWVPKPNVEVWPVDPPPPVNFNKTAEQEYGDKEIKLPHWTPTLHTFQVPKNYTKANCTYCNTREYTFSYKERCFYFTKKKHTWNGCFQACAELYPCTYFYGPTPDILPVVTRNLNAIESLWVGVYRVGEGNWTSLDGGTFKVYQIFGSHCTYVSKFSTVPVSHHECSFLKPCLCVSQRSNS
TbMetRS inhib = blocks T. brucei methionyl-tRNA synthetase activity | purified T. brucei MetRS, ATP depletion, Kinase-Glo luminescence | inhibition, % at 11.9 µM | actives 0.4% (n = 360,000);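 active = inhibition above a per-plate cutoff of the control wells' mean inhibition plus 3 SD, cut at about 5.5% in these data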;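 note: 0% = DMSO wells median and 100% = median of wells with control inhibitor compound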
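Material – parasite MetRS enzyme · Medium – HEPES-MgCl2-KCl buffer plus DTT, spermine, BSA, pyrophosphatase · Reagent – ATP, methionine and E. coli bulk tRNA substrates · Times – 15 min enzyme-compound preincubation, 2 h reaction, 10 min detection, 25 °C · Measured by – luminescence of leftover ATP · Evaluation – percent inhibition relative to median high and low control wells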
CHOP inh conf = confirmation of CHOP induction inhibitors; actives 45% (n = 2,100); shares compounds with CHOP inh; CHO-CHOP promoter luciferase reporter, tunicamycin-induced, luminescence; inhibition, % at 10 µM;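 active = mean of three repeat readings of reporter signal inhibition above a set limit, cut at about 70% in these data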;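 note: 0% = tunicamycin plus vehicle and 100% = wells lacking tunicamycin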
An asterisk follows results filed as active; x = not tested or not shown; ! = a repeat was not active. The list is not random: actives were taken first. Their share in the collection is about 6.4%.

SMILES	CHOP inh	NR3A LBD binder	MPTP block	WT yeast gro inh	EBV gp42 block	TbMetRS inhib	CHOP inh conf
CC(C)CC(NC(=O)c1ccc(Cl)cc1)C(=O)OCC(=O)c1ccc2c(c1)NC(=O)CO2 (stereo not given)	107*	5	0	-6	-26	1	74*
COc1ccc(NC(=S)N2CCC3CC2c2cc(-c4ccc5c(c4)OCO5)ccc23)c(OC)c1 (stereo not given)	x	x	2	x	x	0	x
O=S1(=O)C=C(Sc2nnc(-c3ccccc3)o2)c2ccccc21	x	8	0	75	-27	-1	125*
COC(=O)Cn1cc(C(=O)OC)cc(Br)c1=O	24	0	-1	-4	-12	-1	x
CC(C)(C)NC(=O)NC(=O)COC(=O)c1ccc(OC(F)F)cc1	11	-3	1	-3	-2	0	x
NC(N)=NS(=O)(=O)c1ccc(NC(=S)NC(=O)c2ccc3c(c2)OCO3)cc1	-17	-1	0	3	6	2	x
CCCSc1cc(NCCOC(=O)CCC)c([N+](=O)[O-])c2nonc12	68	-15	1	45	5	1	x
CC1=C(C#N)C(c2cccnc2)C2=C(CC(c3ccc(Cl)cc3)CC2=O)N1 (stereo not given)	12	0	1	-4	0	1	x
CC1CN(CC(=O)Nc2ccc(S(N)(=O)=O)cc2)CC(C)O1 (stereo not given)	x	0	4	x	x	-1	x
CC(C)Oc1ccc(CNC(=O)CC(c2ccccc2)c2cc(Cl)ccc2O)cc1 (stereo not given)	98*	10	5	12	9	-1	104*
COc1ccc(C2C=C(c3ccccc3)Nc3nc(CCCO)nn32)cc1 (stereo not given)	18	0	x	22	18	x	x
Cc1ccc(S(=O)(=O)N[C@@H](Cc2ccccc2)C(=O)CCl)cc1	108*!	-14	1	45	-13	-1	-261
CC1(c2ccc(OC(F)F)cc2)NC(=O)N(/N=C/c2c(O)ccc3ccccc23)C1=O (stereo not given)	101*	12*	1	29	-20	1	96*
COc1ccccc1-c1cc(C(F)(F)F)nc(S(C)(=O)=O)n1	112*	0	1	29	-9	0	-336
O=C1CC(c2ccccc2)CC(O)=C1C=Nc1cccc(Cl)c1 (stereo not given)	102*	-2	1	31	-9	0	76*
CCOC(=S)SCC(=O)Nc1nccs1	-38	1	2	8	-6	0	x
CCOc1cc(/C=N/Nc2ccc(S(=O)(=O)Nc3ccccc3C(=O)O)cc2[N+](=O)[O-])cc(Cl)c1O	x	x	14	x	x	0	x
CC(C)c1ccc(C2C3CSCC=C3C(C#N)=C(N)C2(C#N)C#N)cc1 (stereo not given)	106*	x	x	19	-27	x	122*
Cc1ccc(CNCc2cc3c(C(C)(C)C)nn(-c4ccccc4)c3[nH]c2=O)cc1	108*	-4	5	15	-11	-1	71*
O=C(Cc1cccc(C(F)(F)F)c1)Nc1cccc(S(=O)(=O)N2CCCC2)c1	x	-12	1	x	x	3	x
CSc1ccc(/C=C/C(=O)N2CCCN(C)CC2)cc1	4	1	-2	16	0	-1	x
Brc1ccc(C2Nc3cccc4cccc(c34)N2)s1	104*	-2	38	33	-5	0	3
O=C(N/N=C/c1cccc(Cl)c1)c1c(O)c2c([nH]c1=O)CCCC2	98*	0	0	x	-21	-1	-7
O=C(C1CCN(c2ccc(N3CCOCC3)nn2)CC1)N1CCc2ccccc2C1	x	0	-1	16	x	-1	x
O=C1C(Cl)=C(Nc2ccccc2)C(=O)c2ccccc21	112*	1	2	15	-6	0	127*
O=C(N/N=C/c1ccc([N+](=O)[O-])o1)c1ccccc1-n1cccc1	x	2	0	x	x	-1	x
